# Data taken from ChEMBL document CHEMBL4190404, “Synthesis and characterization of amino acid substituted sunitinib analogues for the treatment of AML” (Bioorg Med Chem Lett, 2018).
# Legend:
# [1] = n-Octanol-buffer distribution coefficient, log D of the compound at pH 5.5 after 1 hr by shake flask method; format: physicochemical
# [2] = Apparent partition coefficient, log P of the compound in n-octanol/aqueous mixture at pH 7.4 after 1 hr by shake flask method; format: physicochemical
# [3] = Dissociation constant, pKa of the compound at 25 to 50 uM by UV spectroscopy; format: physicochemical
# Outline: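 Carboxyl pKa by automated UV/pH titration with MeOH as co-solvent.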
# [4] = tested on: Receptor-type tyrosine-protein kinase FLT3 (Homo sapiens), P36888 [UNDEFINED MUTATION]; test: Inhibition of FLT3 ITD mutant (unknown origin) using TAMRA-Src- tide as substrate at 1.25 uM after 1 hr by fluorescence polarization assay relative to control
# Outline: (§1)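 FLT3-ITD kinase inhibition by fluorescence polarization IMAP assay; each compound tested at 12.5 and 1.25 μM; percent inhibition, average of two parallel measurements.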
# [5] = n-Octanol-buffer distribution coefficient, log D of the compound at pH 7.4 after 1 hr by shake flask method; format: physicochemical
# [6] = tested on: Receptor-type tyrosine-protein kinase FLT3 (Homo sapiens), P36888 [UNDEFINED MUTATION]; test: Inhibition of FLT3 ITD mutant (unknown origin) using TAMRA-Src- tide as substrate at 12.5 uM after 1 hr by fluorescence polarization assay relative to control; outline: as §1
# [7] = Aqueous solubility in pH 5.5 phosphate buffer at 120 uM after 24 hrs by HPLC method; format: physicochemical; conditions: for solubility at 24 h, 120 µM: phosphate buffer, pH 5.5
# [8] = buffer, pH 10.5
# [9] = Aqueous solubility in pH 7.4 phosphate buffer at 120 uM after 24 hrs by HPLC method; format: physicochemical
# [10] = Lipophilicity, chromatographic hydrophobicity index of the compound at pH 5.5 by HPLC method; format: physicochemical; conditions: buffer
# Outline: (§2)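 RP-HPLC with buffer/acetonitrile gradient elution; CHI profile at starting pH 10.5, 7.4, 5.5 and 1.2; values given as average of the compound group.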
# [11] = Lipophilicity, chromatographic hydrophobicity index of the compound at pH 1.2 by HPLC method; format: physicochemical; conditions: buffer; outline: as §2
# [12] = Lipophilicity, chromatographic hydrophobicity index of the compound at pH 7.4 by HPLC method; format: physicochemical; conditions: buffer; outline: as §2
# MV4-11 = test: Antiproliferative activity against human MV4-11 cells after 72 hrs by Celltiter-Glo luminescent cell viability assay; format: functional, cell-based; conditions: MV4-11, 72 h
# Outline: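 MV4-11 leukaemia cells, 72 h proliferation assay, luminescence read-out; IC50 determined from concentration–response.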
# Chain of Receptor-type tyrosine-protein kinase FLT3 (Homo sapiens), P36888 [UNDEFINED MUTATION] (P36888 whole entry, looked up, change not shown): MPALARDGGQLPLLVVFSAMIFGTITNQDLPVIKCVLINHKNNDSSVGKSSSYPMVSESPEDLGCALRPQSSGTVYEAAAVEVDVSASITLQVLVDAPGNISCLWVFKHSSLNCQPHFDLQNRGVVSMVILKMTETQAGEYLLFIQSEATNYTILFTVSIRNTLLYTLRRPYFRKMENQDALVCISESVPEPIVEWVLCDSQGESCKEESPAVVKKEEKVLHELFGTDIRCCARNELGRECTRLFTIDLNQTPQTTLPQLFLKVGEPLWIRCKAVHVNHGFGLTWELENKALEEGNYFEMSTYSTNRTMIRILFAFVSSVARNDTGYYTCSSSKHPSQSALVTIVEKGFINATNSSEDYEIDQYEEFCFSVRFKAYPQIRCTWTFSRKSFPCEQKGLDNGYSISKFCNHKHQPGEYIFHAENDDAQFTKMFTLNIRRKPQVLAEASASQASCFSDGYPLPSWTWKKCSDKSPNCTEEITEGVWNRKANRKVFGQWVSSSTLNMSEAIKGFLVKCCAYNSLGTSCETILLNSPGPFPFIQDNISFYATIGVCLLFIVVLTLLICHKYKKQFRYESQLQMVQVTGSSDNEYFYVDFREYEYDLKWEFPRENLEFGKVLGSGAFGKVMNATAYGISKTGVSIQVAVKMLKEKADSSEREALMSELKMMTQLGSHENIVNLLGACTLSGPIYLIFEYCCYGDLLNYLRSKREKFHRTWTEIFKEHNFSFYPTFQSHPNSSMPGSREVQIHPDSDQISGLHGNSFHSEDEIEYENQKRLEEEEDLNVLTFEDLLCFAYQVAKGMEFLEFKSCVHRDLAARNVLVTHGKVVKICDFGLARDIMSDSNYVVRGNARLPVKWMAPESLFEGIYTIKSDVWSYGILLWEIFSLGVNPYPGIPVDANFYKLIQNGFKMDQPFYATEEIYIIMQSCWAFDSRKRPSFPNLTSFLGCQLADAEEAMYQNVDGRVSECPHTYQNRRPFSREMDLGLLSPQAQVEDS
logD at 1 h [1],logD at 1 h [2],pKa at up to 50 µM [3],inhibition [4] [%],logD at 1 h [5],inhibition [6] [%],"solubility at 24 h, 120 µM [7] [µM]",CHI [8],"solubility at 24 h, 120 µM [9] [µM]",CHI [10],CHI [11],CHI [12],IC50 (MV4-11) [µM],"solubility ([7]; buffer, pH 5.5, 24 h, 120 µM) [µM]",Compound
1.58,4.07,3.01,74.2,-0.32,> 100,–,–,–,–,–,–,–,–,COC(=O)CC[C@H](NC(=O)c1c(C)[nH]c(/C=C2\C(=O)Nc3ccc(C(=O)N[C@H](Cc4ccccc4)C(=O)O)cc32)c1C)C(=O)OC
3.18,5.68,3,74.2,1.28,> 100,–,–,–,–,–,–,13,–,COC(=O)[C@@H](Cc1ccccc1)NC(=O)c1ccc2c(c1)/C(=C/c1[nH]c(C)c(C(=O)N[C@@H](Cc3ccccc3)C(=O)O)c1C)C(=O)N2
1.16,3.62,3.04,58.7,-0.74,> 100,30,46,100,50,67,49,–,–,COC(=O)CC[C@H](NC(=O)c1ccc2c(c1)/C(=C/c1[nH]c(C)c(C(=O)N[C@@H](Cc3ccccc3)C(=O)O)c1C)C(=O)N2)C(=O)OC

# The remaining lines, values behind:
Compound,logD at 1 h [1],logD at 1 h [2],pKa at up to 50 µM [3],inhibition [4] [%],logD at 1 h [5],inhibition [6] [%],"solubility at 24 h, 120 µM [7] [µM]",CHI [8],"solubility at 24 h, 120 µM [9] [µM]",CHI [10],CHI [11],CHI [12],IC50 (MV4-11) [µM],"solubility ([7]; buffer, pH 5.5, 24 h, 120 µM) [µM]"
COC(=O)[C@H](Cc1ccccc1)NC(=O)c1c(C)[nH]c(/C=C2\C(=O)Nc3ccc(C(=O)O)cc32)c1C,3.38,4.32,4.61,85.8,1.53,98.7,< 5,49,100,59,73,52,–,–
Cc1[nH]c(/C=C2\C(=O)Nc3ccc(C(=O)N[C@H](Cc4ccccc4)C(=O)O)cc32)c(C)c1C(=O)N[C@@H](Cc1ccccc1)C(=O)O,0.62,5.62,3,74.2,-3.18,> 100,–,–,–,–,–,–,–,–
COC(=O)c1ccc2c(c1)/C(=C/c1[nH]c(C)c(C(=O)N[C@@H](Cc3ccccc3)C(=O)O)c1C)C(=O)N2,2.23,4.73,3,90.9,0.33,> 100,< 5,51,≥ 120,54,76,53,2.2,–
Cc1[nH]c(/C=C2\C(=O)Nc3ccccc32)c(C)c1CCC(=O)O [ORANTINIB],3.18,4.6,4.1,76.7,1.3,> 100,–,42,≥ 120,59,75,47,3.9,5
COC(=O)CC[C@@H](NC(=O)c1ccc2c(c1)/C(=C/c1[nH]c(C)c(C(=O)N[C@H](CCC(=O)OC)C(=O)OC)c1C)C(=O)N2)C(=O)OC,3.36,3.36,–,62.5,3.36,75.4,–,–,–,–,–,–,–,–
